According to ChEMBL document CHEMBL1126763, “Nonpeptide angiotensin II receptor antagonists. Synthesis and biological activity of potential prodrugs of benzimidazole-7-carboxylic acids” (J Med Chem, 1993):

Legend:
[1] = Tested for half- life in rat small intestine homogenate (1%); format: ADME
Outline: (§1)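 Prodrugs (final 10 μg/mL) were incubated at 37 °C in rat 1% small intestine homogenate, 2% liver homogenate or 10% plasma. Aliquots taken from 10 s to 30 min were deproteinized with methanol, and the residue was redissolved in 1/15 M phosphate buffer. Released parent acid was measured by HPLC (ODS column, UV 258 nm, 0.01 M KH2PO4/MeCN 55/45). t1/2 was taken from the concentration change; mean ± SD, n = 3.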

[2] = Tested for Half- life in rat plasma homogenate (10%) at 37 degree Centigrade; format: ADME; outline: as §1
[3] = Tested for Half- life in rat liver homogenate (2%); format: ADME; outline: as §1
[4] = target: T1, Angiotensin II receptor (Rattus norvegicus) (UniProt P29089+P25095+P35351); assay: Inhibitory activity on AII (100 ng/kg iv)-induced pressor response after administration at 0.1 mg/kg po in conscious male Sprague-Dawley rats at 5 h.; format: functional, organism-based; parameters: dose 0.1 mg/kg
Outline: (§2)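 Conscious male Sprague-Dawley rats received test compounds orally at 0.1 mg/kg. AII (100 ng/kg iv) was given as a pressor challenge at each time point after dosing, and percent inhibition of the pressor response was recorded. Experiments were run in duplicate (n = 2); parent drug and one ester used n = 3. Inhibition may vary by less than 30%.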

[5] = target: T1, Angiotensin II receptor (Rattus norvegicus); assay: Inhibitory activity on AII (100 ng/kg iv)-induced pressor response after administration at 0.1 mg/kg po in conscious male Sprague-Dawley rats at 7 h.; format: functional, organism-based; parameters: dose 0.1 mg/kg; outline: as §2
[6] = target: T1, Angiotensin II receptor (Rattus norvegicus); assay: Inhibitory activity on AII (100 ng/kg iv)-induced pressor response at 0.1 mg/kg po in conscious male Sprague-Dawley rats at 1 h.; format: functional, organism-based; parameters: dose 0.1 mg/kg; outline: as §2
[7] = target: T1, Angiotensin II receptor (Rattus norvegicus); assay: Inhibitory effect on AII (100 ng/kg iv)-induced pressor response after administration at 0.1 mg/kg po in conscious male Sprague-Dawley rats at 0.5 h.; format: functional, organism-based; parameters: dose 0.1 mg/kg; outline: as §2
[8] = target: T1, Angiotensin II receptor (Rattus norvegicus); assay: Inhibitory activity on AII (100 ng/kg iv)-induced pressor response after administration at 0.1 mg/kg po in conscious male Sprague-Dawley rats at 2 h.; format: functional, organism-based; parameters: dose 0.1 mg/kg; outline: as §2
[9] = target: T1, Angiotensin II receptor (Rattus norvegicus); assay: Inhibitory activity on AII (100 ng/kg iv)-induced pressor response after administration at 0.1 mg/kg po in conscious male Sprague-Dawley rats at 24 h.; format: functional, organism-based; parameters: dose 0.1 mg/kg; outline: as §2
[10] = target: T1, Angiotensin II receptor (Rattus norvegicus); assay: Inhibitory activity on AII (100 ng/kg iv)-induced pressor response after administration at 0.1 mg/kg po in conscious male Sprague-Dawley rats at 3 h.; format: functional, organism-based; parameters: dose 0.1 mg/kg; outline: as §2
[11] = Tested against A II at (100 ng/kg iv) in Dawley rats (n=2). 24 h; format: functional; outline: as §2
[12] = tested on: Rattus norvegicus; assay: Inhibitory activity on AII (100 ng/kg iv) -induced pressor response after administration at 0.1 mg/kg po in Dawley rats at 0.5 h; format: functional; outline: as §2
[13] = tested on: Rattus norvegicus; assay: Inhibitory activity on AII (100 ng/kg iv) -induced pressor response after administration at 0.1 mg/kg po in Dawley rats at 1 h; format: functional; outline: as §2

## CCOc1nc2cccc(C(=O)OC(C)OC(=O)OC3CCCCC3)c2n1Cc1ccc(-c2ccccc2-c2nnn[nH]2)cc1 (stereo not drawn) [CANDESARTAN CILEXETIL]
[1]
  half-life: 4.92 min
[2]
  half-life: 2.73 min
[3]
  half-life: 2.29 min

## CCCCc1nc2cccc(C(=O)OCOC(=O)C(C)(C)C)c2n1Cc1ccc(-c2ccccc2-c2nn[nH]n2)cc1
[1]
  half-life: 1.08 min
[2]
  half-life: 0.69 min
[4]
  inhibition: 92%
[5]
  inhibition: 86%
[6]
  inhibition: 90%
[7]
  inhibition: 58%
[8]
  inhibition: 96%
[9]
  inhibition: 50%
[10]
  inhibition: 95%
[3]
  half-life: 3.61 min

## CCCCc1nc2cccc(C(=O)O)c2n1Cc1ccc(-c2ccccc2-c2nnn(COC(=O)C(C)(C)C)n2)cc1.CCCCc1nc2cccc(C(=O)O)c2n1Cc1ccc(-c2ccccc2-c2nnnn2COC(=O)C(C)(C)C)cc1
[1]
  half-life: 22.7 min
[2]
  half-life: 3.94 min
[4]
  inhibition: 67%
[5]
  inhibition: 69%
[6]
  inhibition: 4%
[7]
  inhibition: 7%
[8]
  inhibition: 33%
[9]
  inhibition: 32%
[10]
  inhibition: 63%
[3]
  half-life: 9.8 min

## CCCCc1nc2cccc(C(=O)OCc3oc(=O)oc3C)c2n1Cc1ccc(-c2ccccc2-c2nnn(Cc3oc(=O)oc3C)n2)cc1.CCCCc1nc2cccc(C(=O)OCc3oc(=O)oc3C)c2n1Cc1ccc(-c2ccccc2-c2nnnn2Cc2oc(=O)oc2C)cc1
[11]
  Inhibition: 17%
[4]
  inhibition: 59%
[5]
  inhibition: 46%
[6]
  inhibition: 9%
[7]
  inhibition: 7%
[8]
  inhibition: 33%
[10]
  inhibition: 60%

## CCOc1nc2cccc(C(=O)OCOC(=O)C(C)(C)C)c2n1Cc1ccc(-c2ccccc2-c2nn[nH]n2)cc1
[1]
  half-life: 0.3 min
[2]
  half-life: 0.15 min
[4]
  inhibition: 87%
[5]
  inhibition: 86%
[6]
  inhibition: 77%
[7]
  inhibition: 42%
[8]
  inhibition: 88%
[9]
  inhibition: 43%
[10]
  inhibition: 86%
[3]
  half-life: 0.48 min

## CCCCc1nc2cccc(C(=O)O)c2n1Cc1ccc(-c2ccccc2-c2nnnn2C)cc1
[4]
  inhibition: 59%
[5]
  inhibition: 53%
[12]
  inhibition in vivo at 0.1 mg/kg: 12%
[13]
  inhibition in vivo at 0.1 mg/kg: 29%
[8]
  inhibition: 29%
[9]
  inhibition: 16%
[10]
  inhibition: 56%

## CCCCc1nc2cccc(C(=O)OCCN3CCCCC3)c2n1Cc1ccc(-c2ccccc2-c2nn[nH]n2)cc1
[4]
  inhibition: 62%
[5]
  inhibition: 49%
[12]
  inhibition in vivo at 0.1 mg/kg: 20%
[13]
  inhibition in vivo at 0.1 mg/kg: 47%
[8]
  inhibition: 46%
[9]
  inhibition: 28%
[10]
  inhibition: 69%

## CCCCOC(=O)c1cccc2nc(CCCC)n(Cc3ccc(-c4ccccc4-c4nn[nH]n4)cc3)c12
[4]
  inhibition: 88%
[5]
  inhibition: 90%
[12]
  inhibition in vivo at 0.1 mg/kg: 16%
[13]
  inhibition in vivo at 0.1 mg/kg: 40%
[8]
  inhibition: 80%
[9]
  inhibition: 76%
[10]
  inhibition: 78%

## CCCCc1nc2cccc(C(=O)O)c2n1Cc1ccc(-c2ccccc2-c2nnn(C)n2)cc1
[4]
  inhibition: 13%
[5]
  inhibition: 26%
[12]
  inhibition in vivo at 0.1 mg/kg: 22%
[13]
  inhibition in vivo at 0.1 mg/kg: 26%
[8]
  inhibition: 6%
[9]
  inhibition: 23%
[10]
  inhibition: 9%
